Only some compounds are listed: those with a hit (about 5.9% of all), similar ones and a draw of the others.
T cruzi growth – T. cruzi intracellular proliferation inhibitors, primary screen, cell-based, beta-gal Tulahuen parasites, NIH3T3 host, luminescence | AID 624255, 2012 | inhibition, % at 8.34 µM | T. cruzi beta-gal in NIH3T3, GalScreen luminescence, 90 h | 5.9% of 77,000 active;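 active means mean inhibition above about 93%, with at least 55% of replicates each passing it, limit read from the data, passing the limit was not always enough; inconclusive means only one of those two conditions holds; inactive means neither condition holds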
Pf Dd2 inh – P. falciparum Dd2 growth inhibitors, primary screen, SYBR Green fluorescence, single dose replicates. 2.3% of 94,000 active. 72 h; stronger effect = lower value. AID 1159554, 2015. activity change, % at 10 µM; in the data active means activity change below about -80%; inconclusive means no clear call, values can overlap the other calls
KDM4C inh – inhibitors of GASC-1 (KDM4C) histone demethylase, primary screen, biochemical, single concentration HTS. inhibition, % at 12.5 µM. 0.15% of 96,000 active. GST-KDM4C 2-372, H3K9me3 peptide, LANCE TR-FRET. AID 720574, 2013. Lysine-specific demethylase 4C (Homo sapiens), Q9H3R0;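 active means mean replicate inhibition above about 25%, with at least 55% of replicates also reaching it, limit read from the data, passing the limit was not always enough; inconclusive means only one of those two conditions met; inactive means neither condition met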
Target sequence (Q9H3R0 2-372 limits assumed): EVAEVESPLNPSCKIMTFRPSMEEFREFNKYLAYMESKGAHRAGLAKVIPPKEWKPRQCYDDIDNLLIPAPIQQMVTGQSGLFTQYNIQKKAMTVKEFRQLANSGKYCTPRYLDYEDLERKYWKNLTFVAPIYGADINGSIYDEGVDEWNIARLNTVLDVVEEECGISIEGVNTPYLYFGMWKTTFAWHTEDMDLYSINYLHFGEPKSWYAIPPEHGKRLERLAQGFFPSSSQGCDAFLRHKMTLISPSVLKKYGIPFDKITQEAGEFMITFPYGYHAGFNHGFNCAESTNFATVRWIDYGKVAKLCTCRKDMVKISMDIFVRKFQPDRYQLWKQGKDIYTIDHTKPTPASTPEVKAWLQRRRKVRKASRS
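material = GST-tagged GASC-1 (JMJD2C) catalytic fragment, aa 2-372 | amount = enzyme final amount 10 nM | medium = HEPES buffer, pH 7.5, plus ascorbate | also added = H3K9me3 peptide substrate, Fe(II), 2-oxoglutarate | dosing = single dose | times = 30 min demethylation and 1 h detection at room temperature | detection = LANCE TR-FRET | read-out basis = Fall in 671/618 emission ratio as inhibition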
IDH1 R132H inh – inhibitors of IDH1 R132H reductase, primary screen, biochemical, plate reader, single point; 0.18% of 70,000 active; AID 624101, 2012; diaphorase/resazurin fluorescence, 60 min; inhibition, % at 10 µM; in the data active means inhibition above about 34%; inconclusive means no clear call, values can overlap the other calls; inactive means below about 11%
Target sequence (O75874 whole entry R132H): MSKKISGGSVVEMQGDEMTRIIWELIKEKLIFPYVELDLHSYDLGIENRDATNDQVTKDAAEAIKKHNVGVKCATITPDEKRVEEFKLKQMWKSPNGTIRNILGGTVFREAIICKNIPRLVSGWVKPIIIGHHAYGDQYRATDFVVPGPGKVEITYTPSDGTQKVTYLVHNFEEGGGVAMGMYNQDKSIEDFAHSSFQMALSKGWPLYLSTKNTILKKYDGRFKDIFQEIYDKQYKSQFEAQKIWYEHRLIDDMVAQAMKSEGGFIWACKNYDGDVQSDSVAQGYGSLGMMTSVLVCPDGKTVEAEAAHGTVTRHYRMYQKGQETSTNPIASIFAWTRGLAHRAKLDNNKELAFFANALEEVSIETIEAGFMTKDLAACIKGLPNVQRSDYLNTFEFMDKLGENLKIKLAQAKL
Large screens that a line does not name were inactive.

COc1ccc(NC(=O)Nc2ccc3c(c2)C(=O)N([C@@H](C)CO)C[C@H](C)[C@@H](CN(C)C(=O)Cc2ccccc2)OCCCC[C@@H](C)O3)cc1	Pf Dd2 inh -85.8
O=C(C1CCCC1)N1CC(=O)N2[C@H](C1)[C@@H](c1ccc(C#CCc3ccccc3)cc1)[C@@H]2CO	Pf Dd2 inh -89.0 (no result: T cruzi growth, IDH1 R132H inh)
O=C(CSc1nnc(-c2cccc3ccccc23)o1)Nc1cccc(F)c1	none (no result: T cruzi growth, Pf Dd2 inh, KDM4C inh)
O=C(C1CCCC1)N1CC(=O)N2[C@H](CO)[C@@H](c3ccc(C#CCc4ccccc4)cc3)[C@@H]2C1	Pf Dd2 inh inconclusive (no result: T cruzi growth, IDH1 R132H inh)
COc1cccc(S(=O)(=O)NCc2ccc(C(=O)O)cc2)c1	none (no result: T cruzi growth, Pf Dd2 inh, KDM4C inh)
C[C@@H]1CN([C@H](C)CO)C(=O)c2c(c3ccccc3n2C)-c2ccccc2CO[C@@H]1CN(C)C(=O)Nc1ccc(-c2ccccc2)cc1	Pf Dd2 inh -83 (no result: T cruzi growth, IDH1 R132H inh)
C[C@@H]1CN([C@H](C)CO)C(=O)c2cccc(NC(=O)Nc3ccc4c(c3)OCO4)c2O[C@@H]1CN(C)Cc1ccc(C(=O)Nc2ccccc2N)cc1	Pf Dd2 inh -91 (no result: IDH1 R132H inh)
O=C(CSc1nc2sc3c(c2c(=O)n1Cc1ccco1)CCC3)N1CCCc2ccccc21	none (no result: T cruzi growth, Pf Dd2 inh, KDM4C inh)
C[C@@H]1CN([C@@H](C)CO)C(=O)c2cccc(NC(=O)Nc3ccccc3)c2O[C@@H]1CN(C)Cc1ccc(C(=O)Nc2ccccc2N)cc1	Pf Dd2 inh -94 (no result: IDH1 R132H inh)
C[C@H](CO)N1C[C@H](C)[C@H](CN(C)C)Oc2cc(C#CCC3CCCC3)ccc2S1(=O)=O	none
C[C@@H]1CN([C@H](C)CO)C(=O)c2cc(NC(=O)Nc3cccc4ccccc34)ccc2O[C@@H](C)CCCCO[C@@H]1CN(C)C(=O)c1ccccc1	none (no result: IDH1 R132H inh)
COc1ccc(NC(=O)Nc2ccc3c(c2)C(=O)N([C@H](C)CO)C[C@@H](C)[C@H](CN(C)S(=O)(=O)c2c(C)noc2C)OCCCC[C@@H](C)O3)cc1	Pf Dd2 inh -80.5 (no result: IDH1 R132H inh)
C[C@@H]1CN([C@@H](C)CO)C(=O)c2cc(NS(=O)(=O)c3cccs3)ccc2O[C@@H](C)CCCCO[C@H]1CN(C)C(=O)Nc1ccc(F)cc1	Pf Dd2 inh -81
O=C(C1CCCC1)N1CC[C@@H]2[C@@H](CO)Nc3ccc(-c4cccc(F)c4)cc3[C@@H]21	none (no result: T cruzi growth, IDH1 R132H inh)
Cc1ccc(S(=O)(=O)N(C)C[C@@H]2Oc3ccc(NC(=O)CCCCCC(=O)Nc4ccccc4N)cc3C(=O)N([C@@H](C)CO)C[C@@H]2C)cc1	Pf Dd2 inh -89 (no result: T cruzi growth)
C[C@@H]1CN([C@H](C)CO)S(=O)(=O)c2ccc(-c3ccc(F)cc3)cc2O[C@H]1CN(C)C(=O)C1CCCCC1	none (no result: IDH1 R132H inh)
Cc1cccc(OCC(=O)Nc2ccccc2CO)c1C	none (no result: T cruzi growth, Pf Dd2 inh, KDM4C inh)
CN(CC(=O)Nc1ccc(F)c(Cl)c1)S(=O)(=O)c1ccc2ccccc2c1	none (no result: T cruzi growth, Pf Dd2 inh, KDM4C inh)
COc1c2occc2c(OC)c2c(=O)cc(CO[C@@H]3O[C@H](CO)[C@@H](O)[C@H](O)[C@H]3O)oc12	none (no result: T cruzi growth, Pf Dd2 inh, KDM4C inh)
Cc1cccc(N(CC(=O)NC(C)(C)C)S(=O)(=O)c2ccc(Cl)cc2)c1	none (no result: T cruzi growth, Pf Dd2 inh, KDM4C inh)
O=C(c1ccccn1)N1CC[C@H]2[C@H](CO)Nc3ccc(-c4cccc(F)c4)cc3[C@H]21	none (no result: IDH1 R132H inh)
O=C(c1ccccn1)N1CC(=O)N2[C@H](C1)[C@@H](c1ccc(C#CCc3ccccc3)cc1)[C@@H]2CO	Pf Dd2 inh -81.9 (no result: T cruzi growth, IDH1 R132H inh)
CCCC#Cc1ccc(CC[C@H]2O[C@H]3CC[C@H](CO)O[C@H]3C[C@@H]2n2cc(C(C)(C)O)nn2)cc1	Pf Dd2 inh -85 (no result: T cruzi growth, KDM4C inh, IDH1 R132H inh)
COc1cccc(CN2CCC3(CC2)CN(C(=O)C2CC2)[C@H](CO)c2c3c3ccc(OC)cc3n2C)c1	Pf Dd2 inh -85 (no result: T cruzi growth, IDH1 R132H inh)
Cc1ccc(S(=O)(=O)NCC[C@H]2CC[C@@H](NC(=O)c3cccc(F)c3)[C@@H](CO)O2)cc1	KDM4C inh 44
O=C(c1ccc(F)cc1)N1CC[C@H]2[C@H](CO)Nc3ccc(-c4ccccc4F)cc3[C@H]21	none (no result: IDH1 R132H inh)
C[C@@H]1CCCCO[C@H](CN(C)CC2CCCCC2)[C@H](C)CN([C@@H](C)CO)C(=O)c2cc(NC(=O)Nc3cccc4ccccc34)ccc2O1	Pf Dd2 inh -88 (no result: IDH1 R132H inh)
CS(=O)(=O)N(CC(=O)Nc1ccc(Br)cc1F)c1ccc(F)c(Cl)c1	none (no result: T cruzi growth, Pf Dd2 inh, KDM4C inh)
CC(C)CC#Cc1ccc2c(c1)O[C@H](CN(C)C(=O)Nc1ccccc1F)[C@@H](C)CN([C@@H](C)CO)S2(=O)=O	none
C[C@H]1CN([C@@H](C)CO)C(=O)c2c(c3ccccc3n2C)-c2ccccc2CO[C@@H]1CN(C)C(=O)Nc1ccc(-c2ccccc2)cc1	Pf Dd2 inh -89 (no result: T cruzi growth, IDH1 R132H inh)
C[C@H]1CN([C@@H](C)CO)C(=O)c2cccc(NC(=O)c3cnccn3)c2O[C@H]1CN(C)Cc1ccc(C(=O)Nc2ccccc2N)cc1	none (no result: T cruzi growth, IDH1 R132H inh)
COc1ccc2c3c(n(C)c2c1)[C@H](CO)N(C(=O)C1CCC1)CC31CCN(Cc2cccc(F)c2)CC1	Pf Dd2 inh -84 (no result: T cruzi growth, IDH1 R132H inh)
C[C@@H]1CCCCO[C@@H](CN(C)C(=O)Nc2ccc3c(c2)OCO3)[C@@H](C)CN([C@H](C)CO)C(=O)c2cc(NC(=O)Nc3ccc(F)cc3)ccc2O1	none
C/C=C/c1ccc2c(c1)O[C@@H](CN(C)C(=O)c1ccccc1)[C@@H](C)CN([C@@H](C)CO)S2(=O)=O	none (no result: T cruzi growth)
C[C@@H]1CN([C@@H](C)CO)C(=O)c2ccccc2-c2ccccc2CO[C@H]1CN(C)C(=O)Nc1cccc(C(F)(F)F)c1	Pf Dd2 inh -87 (no result: IDH1 R132H inh)
C[C@@H]1CCCCO[C@@H](CN(C)C(=O)c2ccccc2)[C@H](C)CN([C@H](C)CO)C(=O)c2cc(NC(=O)Nc3cccc4ccccc34)ccc2O1	T cruzi growth 102 (no result: IDH1 R132H inh)
COc1ccc(S(=O)(=O)N(C)C[C@H]2OCCCC[C@H](C)Oc3ccc(NC(=O)Nc4ccccc4)cc3C(=O)N([C@@H](C)CO)C[C@H]2C)cc1	Pf Dd2 inh -83 (no result: IDH1 R132H inh)
C[C@@H]1CCCCO[C@H](CN(C)C(=O)c2ccccc2)[C@@H](C)CN([C@@H](C)CO)C(=O)c2cc(NC(=O)Nc3cccc4ccccc34)ccc2O1	Pf Dd2 inh -82 (no result: IDH1 R132H inh)
CC(C)NC(=O)N[C@@H]1CC[C@H](CCNC(=O)C2CCC2)O[C@@H]1CO	none (no result: T cruzi growth)
C[C@H](CO)N1C[C@H](C)[C@@H](CN(C)Cc2ccc(C(F)(F)F)cc2)OCCCC[C@H](C)Oc2ccc(NC(=O)Cc3ccccc3)cc2C1=O	Pf Dd2 inh -81
C[C@@H]1CN([C@@H](C)CO)C(=O)c2cc(NC(=O)CCC(F)(F)F)ccc2O[C@@H](C)CCCCO[C@H]1CN(C)C(=O)Nc1cccc2ccccc12	Pf Dd2 inh -85
CCOC(=O)c1c(NC(=O)CN2CCOCC2)sc(C(C)=O)c1C	none (no result: T cruzi growth, Pf Dd2 inh, KDM4C inh)

Screening data as filed in PubChem.
